# Measured values: ChEMBL document CHEMBL4480426, “Novel multi-target directed ligands based on annelated xanthine scaffold with aromatic substituents acting on adenosine receptor and monoamine oxidase B. Synthesis, in vitro and in silico studies” (Bioorg Med Chem, 2019)
# Target: T1, Adenosine receptor A1 (Homo sapiens, UniProt P30542)
# T1 sequence (P30542 whole entry): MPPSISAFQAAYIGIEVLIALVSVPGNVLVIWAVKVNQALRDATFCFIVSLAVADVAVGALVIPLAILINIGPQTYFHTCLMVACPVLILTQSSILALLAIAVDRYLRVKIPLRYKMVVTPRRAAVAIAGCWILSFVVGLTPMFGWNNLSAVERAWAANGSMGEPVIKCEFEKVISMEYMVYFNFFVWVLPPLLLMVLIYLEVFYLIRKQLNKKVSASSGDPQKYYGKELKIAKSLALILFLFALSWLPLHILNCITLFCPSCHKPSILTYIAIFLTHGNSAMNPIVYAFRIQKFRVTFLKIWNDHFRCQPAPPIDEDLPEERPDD
# Test: Displacement of [3H]CCPA from recombinant human adenosine A1 receptor expressed in CHO cells
# Format: cell-based
# Settings: not given
row,SMILES,Ki
1,Cn1c(=O)c2c(nc3n2CCN3Cc2cccc(Br)c2)n(C)c1=O,0.396 µM
2,Cn1c(=O)c2c(nc3n2CCCCN3Cc2ccccc2F)n(C)c1=O,> 1 µM
3,Cn1c(=O)c2c(nc3n2CCN3Cc2ccc(Cl)cc2)n(C)c1=O,> 1 µM
4,Cn1c(=O)c2c(nc3n2CCN3Cc2ccc(Cl)c(Cl)c2)n(C)c1=O,> 1 µM
5,Cn1c(=O)c2c(nc3n2CCN3Cc2ccc(F)c(Br)c2)n(C)c1=O,> 1 µM

# Target: T2, Adenosine receptor A1 (Homo sapiens) (UniProt P30542)
# T2 sequence (whole entry): T1 sequence (P30542 whole entry)
# Test: Displacement of [3H]CCPA from recombinant human adenosine A1 receptor expressed in CHO cells at 1 uM relative to control
# Format: cell-based
# Settings: not given
# In short: (§1)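 Purchased membranes of CHO cells expressing human A1 ([3H]CCPA) or human A3 ([3H]PSB-11). A single high compound concentration is screened first; for potent compounds, full inhibition curves spanning 3 orders of magnitude. At least three independent experiments.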
row,SMILES,inhibition
1,Cn1c(=O)c2c(nc3n2CCCCN3Cc2ccccc2F)n(C)c1=O,11%
2,Cn1c(=O)c2c(nc3n2CCN3Cc2ccc(Cl)cc2)n(C)c1=O,23%
3,Cn1c(=O)c2c(nc3n2CCN3Cc2ccc(Cl)c(Cl)c2)n(C)c1=O,1%
4,Cn1c(=O)c2c(nc3n2CCN3Cc2ccc(F)c(Br)c2)n(C)c1=O,6%

# Target: T3, Adenosine receptor A2a (Homo sapiens, UniProt P29274)
# T3 sequence (P29274 whole entry): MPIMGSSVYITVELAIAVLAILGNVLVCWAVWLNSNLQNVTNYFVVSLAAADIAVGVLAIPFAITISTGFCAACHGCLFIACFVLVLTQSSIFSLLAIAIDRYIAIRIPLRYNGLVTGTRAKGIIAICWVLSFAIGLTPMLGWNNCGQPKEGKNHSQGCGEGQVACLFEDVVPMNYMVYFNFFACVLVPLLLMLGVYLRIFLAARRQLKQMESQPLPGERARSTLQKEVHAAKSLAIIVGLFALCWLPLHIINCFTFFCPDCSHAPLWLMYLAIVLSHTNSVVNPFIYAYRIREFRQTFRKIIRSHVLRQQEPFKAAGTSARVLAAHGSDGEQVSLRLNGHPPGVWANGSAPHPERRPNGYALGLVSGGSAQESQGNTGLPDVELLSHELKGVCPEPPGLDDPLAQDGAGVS
# Test: Displacement of [3H]MSX2 from recombinant human adenosine A2a receptor expressed in HEK293 cells
# Format: cell-based
# Settings: not given
row,SMILES,Ki
1,Cn1c(=O)c2c(nc3n2CCN3Cc2cccc(Br)c2)n(C)c1=O,0.369 µM
2,Cn1c(=O)c2c(nc3n2CCCCN3Cc2ccccc2F)n(C)c1=O,1.08 µM
3,Cn1c(=O)c2c(nc3n2CCN3Cc2ccc(Cl)cc2)n(C)c1=O,> 1 µM
4,Cn1c(=O)c2c(nc3n2CCN3Cc2ccc(Cl)c(Cl)c2)n(C)c1=O,> 1 µM
5,Cn1c(=O)c2c(nc3n2CCN3Cc2ccc(F)c(Br)c2)n(C)c1=O,> 1 µM

# Target: T3, Adenosine receptor A2a
# Test: Displacement of [3H]MSX2 from recombinant human adenosine A2a receptor expressed in HEK293 cells at 1 uM relative to control
# Format: cell-based
# Settings: not given
# In short: (§2)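 Purchased membranes of HEK cells expressing human A2A ([3H]MSX-2) or human A2B ([3H]PSB-603). A single high compound concentration is screened first; for potent compounds, full inhibition curves spanning 3 orders of magnitude. At least three independent experiments.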
row,SMILES,inhibition
1,Cn1c(=O)c2c(nc3n2CCN3Cc2ccc(Cl)cc2)n(C)c1=O,42%
2,Cn1c(=O)c2c(nc3n2CCN3Cc2ccc(Cl)c(Cl)c2)n(C)c1=O,29%
3,Cn1c(=O)c2c(nc3n2CCN3Cc2ccc(F)c(Br)c2)n(C)c1=O,30%

# Target: T4, Adenosine receptor A2b (Homo sapiens, UniProt P29275)
# T4 sequence (P29275 whole entry): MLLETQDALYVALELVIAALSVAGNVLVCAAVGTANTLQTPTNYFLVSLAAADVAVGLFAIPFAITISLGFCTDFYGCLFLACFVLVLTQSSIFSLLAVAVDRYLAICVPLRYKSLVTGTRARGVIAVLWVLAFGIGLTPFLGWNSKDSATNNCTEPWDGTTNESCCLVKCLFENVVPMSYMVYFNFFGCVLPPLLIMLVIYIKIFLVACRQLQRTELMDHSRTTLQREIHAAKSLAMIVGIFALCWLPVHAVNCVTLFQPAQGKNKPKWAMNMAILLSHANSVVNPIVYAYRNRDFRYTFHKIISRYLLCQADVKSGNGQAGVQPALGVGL
# Test: Displacement of [3H]PSB603 from recombinant human adenosine A2b receptor expressed in HEK293 cells
# Format: cell-based
# Settings: not given
row,SMILES,Ki
1,Cn1c(=O)c2c(nc3n2CCN3Cc2cccc(Br)c2)n(C)c1=O,> 1 µM
2,Cn1c(=O)c2c(nc3n2CCCCN3Cc2ccccc2F)n(C)c1=O,> 1 µM
3,Cn1c(=O)c2c(nc3n2CCN3Cc2ccc(Cl)cc2)n(C)c1=O,> 1 µM
4,Cn1c(=O)c2c(nc3n2CCN3Cc2ccc(Cl)c(Cl)c2)n(C)c1=O,> 1 µM
5,Cn1c(=O)c2c(nc3n2CCN3Cc2ccc(F)c(Br)c2)n(C)c1=O,> 1 µM

# Target: T5, Adenosine receptor A2b (Homo sapiens) (UniProt P29275)
# T5 sequence (whole entry): T4 sequence (P29275 whole entry)
# Test: Displacement of [3H]PSB603 from recombinant human adenosine A2b receptor expressed in HEK293 cells at 1 uM relative to control
# Format: cell-based
# Settings: not given
# In short: as §2
row,SMILES,inhibition
1,Cn1c(=O)c2c(nc3n2CCN3Cc2cccc(Br)c2)n(C)c1=O,30%
2,Cn1c(=O)c2c(nc3n2CCCCN3Cc2ccccc2F)n(C)c1=O,40%
3,Cn1c(=O)c2c(nc3n2CCN3Cc2ccc(Cl)cc2)n(C)c1=O,21%
4,Cn1c(=O)c2c(nc3n2CCN3Cc2ccc(Cl)c(Cl)c2)n(C)c1=O,22%
5,Cn1c(=O)c2c(nc3n2CCN3Cc2ccc(F)c(Br)c2)n(C)c1=O,2%

# Target: T6, Adenosine receptor A3 (Homo sapiens, UniProt P0DMS8)
# T6 sequence (P0DMS8 whole entry): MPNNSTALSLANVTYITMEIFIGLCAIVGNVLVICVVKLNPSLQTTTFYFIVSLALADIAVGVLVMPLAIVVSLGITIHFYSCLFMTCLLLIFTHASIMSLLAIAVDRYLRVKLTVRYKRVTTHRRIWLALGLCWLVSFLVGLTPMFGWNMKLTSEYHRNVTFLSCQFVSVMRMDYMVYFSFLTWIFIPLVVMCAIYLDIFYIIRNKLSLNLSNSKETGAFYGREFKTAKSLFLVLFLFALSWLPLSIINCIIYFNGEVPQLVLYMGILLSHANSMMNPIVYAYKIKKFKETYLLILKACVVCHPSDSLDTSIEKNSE
# Test: Displacement of [3H]PSB11 from recombinant human adenosine A3 receptor expressed in CHO cells
# Format: cell-based
# Settings: not given
row,SMILES,Ki
1,Cn1c(=O)c2c(nc3n2CCN3Cc2cccc(Br)c2)n(C)c1=O,> 1 µM
2,Cn1c(=O)c2c(nc3n2CCCCN3Cc2ccccc2F)n(C)c1=O,> 1 µM
3,Cn1c(=O)c2c(nc3n2CCN3Cc2ccc(Cl)cc2)n(C)c1=O,> 1 µM
4,Cn1c(=O)c2c(nc3n2CCN3Cc2ccc(Cl)c(Cl)c2)n(C)c1=O,> 1 µM
5,Cn1c(=O)c2c(nc3n2CCN3Cc2ccc(F)c(Br)c2)n(C)c1=O,> 1 µM

# Target: T7, Adenosine receptor A3 (Homo sapiens) (UniProt P0DMS8)
# T7 sequence (whole entry): T6 sequence (P0DMS8 whole entry)
# Test: Displacement of [3H]PSB11 from recombinant human adenosine A3 receptor expressed in CHO cells at 1 uM relative to control
# Format: cell-based
# Settings: not given
# In short: as §1
row,SMILES,inhibition
1,Cn1c(=O)c2c(nc3n2CCN3Cc2cccc(Br)c2)n(C)c1=O,22%
2,Cn1c(=O)c2c(nc3n2CCCCN3Cc2ccccc2F)n(C)c1=O,11%
3,Cn1c(=O)c2c(nc3n2CCN3Cc2ccc(Cl)cc2)n(C)c1=O,30%
4,Cn1c(=O)c2c(nc3n2CCN3Cc2ccc(Cl)c(Cl)c2)n(C)c1=O,11%
5,Cn1c(=O)c2c(nc3n2CCN3Cc2ccc(F)c(Br)c2)n(C)c1=O,1%

# Target: T8, Amine oxidase [flavin-containing] A (Homo sapiens, UniProt P21397)
# T8 sequence (P21397 whole entry): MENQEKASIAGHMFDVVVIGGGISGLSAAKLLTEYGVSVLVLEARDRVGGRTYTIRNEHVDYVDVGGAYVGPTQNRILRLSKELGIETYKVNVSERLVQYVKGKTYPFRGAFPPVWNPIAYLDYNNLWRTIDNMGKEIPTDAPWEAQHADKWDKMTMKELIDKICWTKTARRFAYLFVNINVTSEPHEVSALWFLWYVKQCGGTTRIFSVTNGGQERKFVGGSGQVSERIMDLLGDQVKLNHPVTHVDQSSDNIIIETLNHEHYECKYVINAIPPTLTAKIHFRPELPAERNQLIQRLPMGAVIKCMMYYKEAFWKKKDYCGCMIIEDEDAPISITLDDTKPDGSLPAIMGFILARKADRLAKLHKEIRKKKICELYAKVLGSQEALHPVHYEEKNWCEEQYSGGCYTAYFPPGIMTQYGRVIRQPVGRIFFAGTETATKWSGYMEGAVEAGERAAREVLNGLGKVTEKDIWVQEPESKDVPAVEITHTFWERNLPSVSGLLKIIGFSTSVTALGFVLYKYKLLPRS
# Test: Inhibition of recombinant human MAOA expressed in baculovirus infected BTI insect cells using p-tyramine as substrate preincubated for 30 mins followed by substrate addition and measured over 45 mins by horseradish peroxidase-Amplex Red-coupled fluorometric assay
# Settings: not given
# In short: (§3)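 Human recombinant MAO-A or MAO-B enzyme. Activity detected fluorometrically with the Amplex Red monoamine oxidase assay.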
row,SMILES,IC50
1,Cn1c(=O)c2c(nc3n2CCN3Cc2cccc(Br)c2)n(C)c1=O,> 1 µM
2,Cn1c(=O)c2c(nc3n2CCCCN3Cc2ccccc2F)n(C)c1=O,> 1 µM
3,Cn1c(=O)c2c(nc3n2CCN3Cc2ccc(Cl)cc2)n(C)c1=O,> 1 µM
4,Cn1c(=O)c2c(nc3n2CCN3Cc2ccc(Cl)c(Cl)c2)n(C)c1=O,> 1 µM
5,Cn1c(=O)c2c(nc3n2CCN3Cc2ccc(F)c(Br)c2)n(C)c1=O,> 1 µM

# Target: T9, Amine oxidase [flavin-containing] B (Homo sapiens, UniProt P27338)
# T9 sequence (P27338 whole entry): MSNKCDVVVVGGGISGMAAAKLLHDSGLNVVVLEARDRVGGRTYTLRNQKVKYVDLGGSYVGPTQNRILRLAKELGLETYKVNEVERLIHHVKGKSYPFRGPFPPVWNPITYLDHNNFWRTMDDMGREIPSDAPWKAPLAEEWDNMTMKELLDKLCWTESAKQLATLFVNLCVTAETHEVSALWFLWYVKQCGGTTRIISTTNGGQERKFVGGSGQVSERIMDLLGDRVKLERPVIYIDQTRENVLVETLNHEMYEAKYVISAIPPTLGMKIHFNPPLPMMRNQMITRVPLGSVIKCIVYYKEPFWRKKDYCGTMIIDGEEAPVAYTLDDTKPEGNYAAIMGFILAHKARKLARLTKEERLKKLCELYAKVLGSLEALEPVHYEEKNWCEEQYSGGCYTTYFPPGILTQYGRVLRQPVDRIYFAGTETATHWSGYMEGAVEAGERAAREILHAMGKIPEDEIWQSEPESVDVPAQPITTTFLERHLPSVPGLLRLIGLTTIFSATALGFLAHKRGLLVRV
# Test: Inhibition of recombinant human MAOB expressed in baculovirus infected BTI insect cells using p-tyramine as substrate preincubated for 30 mins followed by substrate addition and measured over 45 mins by horseradish peroxidase-Amplex Red-coupled fluorometric assay
# Settings: not given
# In short: as §3
row,SMILES,IC50
1,Cn1c(=O)c2c(nc3n2CCN3Cc2cccc(Br)c2)n(C)c1=O,> 1 µM
2,Cn1c(=O)c2c(nc3n2CCCCN3Cc2ccccc2F)n(C)c1=O,> 1 µM
3,Cn1c(=O)c2c(nc3n2CCN3Cc2ccc(Cl)cc2)n(C)c1=O,> 1 µM
4,Cn1c(=O)c2c(nc3n2CCN3Cc2ccc(Cl)c(Cl)c2)n(C)c1=O,0.515 µM
5,Cn1c(=O)c2c(nc3n2CCN3Cc2ccc(F)c(Br)c2)n(C)c1=O,0.177 µM

# Target: T8, Amine oxidase [flavin-containing] A
# Test: Inhibition of recombinant human MAOA expressed in baculovirus infected BTI insect cells at 1 to 100 uM using p-tyramine as substrate preincubated for 30 mins followed by substrate addition and measured over 45 mins by horseradish peroxidase-Amplex Red-coupled fluorometric assay relative to control
# Settings: 0.75 h
# In short: as §3
row,SMILES,inhibition (INH)
1,Cn1c(=O)c2c(nc3n2CCN3Cc2cccc(Br)c2)n(C)c1=O,11%
2,Cn1c(=O)c2c(nc3n2CCCCN3Cc2ccccc2F)n(C)c1=O,14%
3,Cn1c(=O)c2c(nc3n2CCN3Cc2ccc(Cl)cc2)n(C)c1=O,16%
4,Cn1c(=O)c2c(nc3n2CCN3Cc2ccc(Cl)c(Cl)c2)n(C)c1=O,-2%
5,Cn1c(=O)c2c(nc3n2CCN3Cc2ccc(F)c(Br)c2)n(C)c1=O,6%

# Target: T9, Amine oxidase [flavin-containing] B
# Test: Inhibition of recombinant human MAOB expressed in baculovirus infected BTI insect cells at 1 to 100 uM using p-tyramine as substrate preincubated for 30 mins followed by substrate addition and measured over 45 mins by horseradish peroxidase-Amplex Red-coupled fluorometric assay relative to control
# Settings: 0.75 h
# In short: as §3
row,SMILES,inhibition (INH)
1,Cn1c(=O)c2c(nc3n2CCN3Cc2cccc(Br)c2)n(C)c1=O,39%
2,Cn1c(=O)c2c(nc3n2CCCCN3Cc2ccccc2F)n(C)c1=O,39%
3,Cn1c(=O)c2c(nc3n2CCN3Cc2ccc(Cl)cc2)n(C)c1=O,42%
